Measurements from ChEMBL document CHEMBL2412956, “Synthesis and biological activity evaluation of 5-pyrazoline substituted 4-thiazolidinones” (Eur J Med Chem, 2013).

System: not listed separately
Test: Antiviral activity against SARS coronavirus Urbani infected in MDCK cells assessed as inhibition of virus-induced cytopathic effect by cell-based neutral red uptake assay
Format: functional
Conditions: Severe acute respiratory syndrome-related coronavirus

Compound | EC50 [µM]
CCN1CCN(CN2C(=O)SC(N3N=C(c4ccc5ccccc5c4)CC3c3ccc(Cl)cc3)C2=O)CC1 (centres undefined) | > 16.8
Cc1ccc(NC(=O)CN2C(=O)SC(N3N=C(c4ccc5ccccc5c4)CC3c3ccc(Cl)cc3)C2=O)cc1 (centres undefined) | > 351

System: Influenza B virus
Test: Antiviral activity against Influenza B virus (B/Florida/4/2006) infected in MDCK cells assessed as inhibition of virus-induced cytopathic effect by cell-based neutral red uptake assay
Format: functional
Conditions: B/Florida/4/2006, MDCK

Compound | EC50 [µM]
CCN1CCN(CN2C(=O)SC(N3N=C(c4ccc5ccccc5c4)CC3c3ccc(Cl)cc3)C2=O)CC1 (centres undefined) | 4.01
Cc1ccc(NC(=O)CN2C(=O)SC(N3N=C(c4ccc5ccccc5c4)CC3c3ccc(Cl)cc3)C2=O)cc1 (centres undefined) | 35.1

System: T47D
Test: Cytotoxicity against human T47D cells assessed as cell growth at 10 uM after 48 hrs by SRB assay relative to control
Format: functional
Conditions: read-out: Activity
Procedure, shortened: (§1)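 Single-dose NCI screen: compound at 10⁻⁵ M added to tumor cell cultures and incubated for 48 h. The SRB protein-binding dye end point was read spectrophotometrically. Results are percent growth of treated cells relative to untreated controls.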

Compound | growth at 10 µM [%]
COc1ccc(C2CC(c3ccc4ccccc4c3)=NN2C(=O)/C=C2\SC(=O)NC2=O)cc1 (centres undefined) | 78.7

System: K562
Test: Cytotoxicity against human K562 cells assessed as cell growth at 10 uM after 48 hrs by SRB assay relative to control
Format: functional
Conditions: K562, 48 h, read-out: Activity
Procedure, shortened: (§2)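 This was the NCI primary screen, with compound added once at 10⁻⁵ M and cultures incubated for 48 h. The endpoint was sulforhodamine B protein staining. Results are expressed as percent growth of treated cells relative to untreated control cells.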

Compound | growth at 10 µM [%]
CC(=O)N1CCN(CN2C(=O)SC(N3N=C(c4ccc5ccccc5c4)CC3c3ccc(Cl)cc3)C2=O)CC1 (centres undefined) | 76.4

System: Trypanosoma brucei gambiense
Test: Antitrypanosomal activity against bloodstream form of Trypanosoma brucei gambiense Feo assessed as parasite growth inhibition after 72 hrs by resazurin-based fluorescence assay
Format: functional, organism-based
Conditions: not given
Procedure, shortened: (§3)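 Bloodstream forms of strain 90-13 or Feo were grown in HMI9 with 10% FCS at 37 °C under 5% CO₂. Log-phase parasites were seeded at 10⁵ cells/ml and exposed for 72 h to 10–0.625 μg/ml drug from DMSO stocks, with DMSO as control. Resazurin was added at 45 μM final, and fluorescence was read 4 h later. IC₅₀ was taken from the dose–response curve as the mean of three independent experiments.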

Compound | IC50 [µM]
Cc1ccc(NC(=O)CN2C(=O)SC(N3N=C(c4ccc5ccccc5c4)CC3c3ccc(Cl)cc3)C2=O)cc1 (centres undefined) | 2.53
N=C(N)c1ccc(OCCCCCOc2ccc(C(=N)N)cc2)cc1 [PENTAMIDINE] | 0.0053

System: UO-31
Test: Cytotoxicity against human UO31 cells assessed as cell growth at 10 uM after 48 hrs by SRB assay relative to control
Format: functional
Conditions: UO-31, 48 h, read-out: Activity
Procedure, shortened: as §1

Compound | growth at 10 µM [%]
COc1ccc(C2CC(c3ccc4ccccc4c3)=NN2C2SC(=O)N(CN3CCN(C(C)=O)CC3)C2=O)cc1 (centres undefined) | 82.2

System: Influenza A virus
Test: Antiviral activity against Influenza A virus (A/Perth/16/2009(H3N2)) infected in MDCK cells assessed as inhibition of virus-induced cytopathic effect by cell-based neutral red uptake assay
Format: functional, organism-based
Conditions: not given

Compound | EC50 [µM]
CCN1CCN(CN2C(=O)SC(N3N=C(c4ccc5ccccc5c4)CC3c3ccc(Cl)cc3)C2=O)CC1 (centres undefined) | > 2.37
Cc1ccc(NC(=O)CN2C(=O)SC(N3N=C(c4ccc5ccccc5c4)CC3c3ccc(Cl)cc3)C2=O)cc1 (centres undefined) | > 13.3
NC(=O)c1ncn([C@@H]2O[C@H](CO)[C@@H](O)[C@H]2O)n1 [RIBAVIRIN] | 18.4

System: MDCK
Test: (§4) Cytotoxicity against MDCK cells
Format: cell-based, Canis lupus familiaris
Conditions: dog, mdck
Procedure, shortened: (§5)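 Cytotoxicity was measured in uninfected wells run alongside the antiviral plates, across eight half-log dilutions in MEM. Cells were stained with neutral red, and the extracted dye was read at 540 nm. CC₅₀, the concentration giving 50% cytotoxicity, was obtained by regression, and values are reported in μM.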

Compound | CC50 [µM]
CCN1CCN(CN2C(=O)SC(N3N=C(c4ccc5ccccc5c4)CC3c3ccc(Cl)cc3)C2=O)CC1 (centres undefined) | 2.37
Cc1ccc(NC(=O)CN2C(=O)SC(N3N=C(c4ccc5ccccc5c4)CC3c3ccc(Cl)cc3)C2=O)cc1 (centres undefined) | > 13.3

System: not listed separately
Test: as §4
Format: cell-based, Canis lupus familiaris
Conditions: dog, MDCK cells
Procedure, shortened: as §5

Compound | CC50 [µM]
NC(=O)c1ncn([C@@H]2O[C@H](CO)[C@@H](O)[C@H]2O)n1 [RIBAVIRIN] | > 324

System: not listed separately
Test: Selectivity index, ratio of CC50 for MDCK cells to EC50 for Influenza B virus (B/Florida/4/2006)
Format: toxicity, cell-based
Conditions: dog, read-out: Ratio CC50/EC50

Compound | selectivity ratio
CCN1CCN(CN2C(=O)SC(N3N=C(c4ccc5ccccc5c4)CC3c3ccc(Cl)cc3)C2=O)CC1 (centres undefined) | 2.1
Cc1ccc(NC(=O)CN2C(=O)SC(N3N=C(c4ccc5ccccc5c4)CC3c3ccc(Cl)cc3)C2=O)cc1 (centres undefined) | 1.3

System: Trypanosoma brucei brucei
Test: Antitrypanosomal activity against bloodstream form of Trypanosoma brucei brucei 90-13 assessed as parasite growth inhibition after 72 hrs by resazurin-based fluorescence assay
Format: functional, organism-based
Conditions: 90-13, 72 h
Procedure, shortened: as §3

Compound | IC50 [µM]
Cc1ccc(NC(=O)CN2C(=O)SC(N3N=C(c4ccc5ccccc5c4)CC3c3ccc(Cl)cc3)C2=O)cc1 (centres undefined) | 5.43

System: Influenza A virus
Test: Antiviral activity against Influenza A virus (A/California/07/2009(H1N1)) infected in MDCK cells assessed as inhibition of virus-induced cytopathic effect by cell-based neutral red uptake assay
Format: functional, organism-based
Conditions: not given

Compound | EC50 [µM]
CCN1CCN(CN2C(=O)SC(N3N=C(c4ccc5ccccc5c4)CC3c3ccc(Cl)cc3)C2=O)CC1 (centres undefined) | 4.01
Cc1ccc(NC(=O)CN2C(=O)SC(N3N=C(c4ccc5ccccc5c4)CC3c3ccc(Cl)cc3)C2=O)cc1 (centres undefined) | 54.5
NC(=O)c1ncn([C@@H]2O[C@H](CO)[C@@H](O)[C@H]2O)n1 [RIBAVIRIN] | 23.8

System: CCRF-CEM
Test: Cytotoxicity against human CCRF-CEM cells assessed as cell growth at 10 uM after 48 hrs by SRB assay relative to control
Format: functional
Conditions: read-out: Activity
Procedure, shortened: as §2

Compound | growth at 10 µM [%]
COc1ccc(NC(=O)CN2C(=O)S/C(=C\C(=O)N3N=C(c4ccc5ccccc5c4)CC3c3ccc(OC)cc3)C2=O)cc1 (centres undefined) | 74.7

System: not listed separately
Test: Selectivity index, ratio of CC50 for MDCK cells to EC50 for Influenza A virus (A/California/07/2009(H1N1))
Format: toxicity, cell-based
Conditions: dog, read-out: Ratio CC50/EC50

Compound | selectivity ratio
CCN1CCN(CN2C(=O)SC(N3N=C(c4ccc5ccccc5c4)CC3c3ccc(Cl)cc3)C2=O)CC1 (centres undefined) | 1.1
Cc1ccc(NC(=O)CN2C(=O)SC(N3N=C(c4ccc5ccccc5c4)CC3c3ccc(Cl)cc3)C2=O)cc1 (centres undefined) | 1.3

System: not listed separately
Test: Selectivity index, ratio of CC50 for MDCK cells to EC50 for Influenza A virus (A/duck/Minnesota/1525/1981(H5N1))
Format: toxicity, cell-based
Conditions: dog, read-out: Ratio CC50/EC50

Compound | selectivity ratio
CCN1CCN(CN2C(=O)SC(N3N=C(c4ccc5ccccc5c4)CC3c3ccc(Cl)cc3)C2=O)CC1 (centres undefined) | 1.4
Cc1ccc(NC(=O)CN2C(=O)SC(N3N=C(c4ccc5ccccc5c4)CC3c3ccc(Cl)cc3)C2=O)cc1 (centres undefined) | 1.1

System: Influenza A virus
Test: Antiviral activity against Influenza A virus (A/duck/Minnesota/1525/1981(H5N1)) infected in MDCK cells assessed as inhibition of virus-induced cytopathic effect by cell-based neutral red uptake assay
Format: functional, organism-based
Conditions: not given

Compound | EC50 [µM]
CCN1CCN(CN2C(=O)SC(N3N=C(c4ccc5ccccc5c4)CC3c3ccc(Cl)cc3)C2=O)CC1 (centres undefined) | 4.38
Cc1ccc(NC(=O)CN2C(=O)SC(N3N=C(c4ccc5ccccc5c4)CC3c3ccc(Cl)cc3)C2=O)cc1 (centres undefined) | 51
NC(=O)c1ncn([C@@H]2O[C@H](CO)[C@@H](O)[C@H]2O)n1 [RIBAVIRIN] | 18.4
